Experimental data published in ChEMBL document CHEMBL1142586, “Bisnortriterpenes from Salacia madagascariensis” (J Nat Prod, 2005).
≈ marks a conversion by molar mass, not a printed value.

Tests used:
Leishmania donovani = test: Antileishmanial activity against Leishmania donovani promastigotes after 48 hrs by alamar blue assay; type: functional, organism-based
Summary of the method: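 IC50 (µg/mL) was determined in two separate tests against Leishmania donovani, and the mean of the tests was reported. IC90 was also determined.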

Staphylococcus aureus [1] = test: Antimicrobial activity against Staphylococcus aureus by NCCLS method; type: functional, organism-based
Staphylococcus aureus [2] = test: Antimicrobial activity against methicillin-resistant Staphylococcus aureus by NCCLS method; type: functional, organism-based
[3] = test system: Mycobacterium intracellulare; test: Antimicrobial activity against Mycobacterium intracellular by alamar blue test; type: functional, organism-based
Plasmodium falciparum [4] = test: Antiplasmodial activity against Plasmodium falciparum D6; type: functional, organism-based
[5] = Selectivity index, ratio of IC50 for african green monkey (Cercopithecus aethiops) Vero cells to IC50 for Plasmodium falciparum D6; type: toxicity, cell-based; details: read-out: Selectivity Index
Summary of the method: (§1)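 The index was calculated as the VERO (monkey kidney cell line) IC50 divided by the IC50 against the respective P. falciparum clone.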

Plasmodium falciparum [6] = test: Antiplasmodial activity against Plasmodium falciparum W2; type: functional, organism-based
[7] = Selectivity index, ratio of IC50 for african green monkey (Cercopithecus aethiops) Vero cells to IC50 for Plasmodium falciparum W2; type: toxicity, cell-based; details: read-out: Selectivity Index; summary of the method: as §1
Vero = test: Cytotoxicity against african green monkey Vero cells; type: cell-based; details: Chlorocebus sabaeus
[8] = Selectivity index, ratio of IC50 for african green monkey VERO cells to IC50 for Leishmania donovani; type: toxicity, cell-based; details: read-out: Selectivity Index
Summary of the method: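 The index was calculated as the VERO cell IC50 divided by the mean IC50 against L. donovani from the two tests.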

Leishmania mexicana = test: Antileishmanial activity against Leishmania mexicana; type: functional, organism-based

SMILES | IC50 (Leishmania donovani) [µg/mL] | IC90 (Leishmania donovani) [µg/mL] | IC50 (Staphylococcus aureus [1]) [µg/mL] | IC50 (Staphylococcus aureus [2]) [µg/mL] | IC50 [3] [µg/mL] | IC50 (Plasmodium falciparum [4]) [µg/mL] | selectivity ratio [5] | IC50 (Plasmodium falciparum [6]) [µg/mL] | selectivity ratio [7] | IC50 (Vero) [µg/mL] | selectivity ratio [8] | IC50 (Leishmania mexicana) [µg/mL]
CC1=C(O)C(=O)C=C2C1=CC=C1[C@@]2(C)CC[C@@]2(C)[C@@H]3C[C@@H](CO)CC[C@]3(C)CC[C@]12C | 0.027 (≈ 0.0639 µM) | 0.057 (≈ 0.135 µM) | 0.65 (≈ 1.54 µM) | 0.7 (≈ 1.66 µM) | 15 (≈ 35.5 µM) | 0.068 (≈ 0.161 µM) | 31 | 0.068 (≈ 0.161 µM) | 31 | 2.1 (≈ 4.97 µM) | 31 | –
C[C@@H]1[C@H](O)[C@@H](C)/C=C/C=C/C=C/C=C/C=C/C=C/C=C/[C@H](O[C@@H]2O[C@H](C)[C@@H](O)[C@H](N)[C@@H]2O)C[C@@H]2O[C@](O)(C[C@@H](O)C[C@@H](O)[C@H](O)CC[C@@H](O)C[C@@H](O)CC(=O)O[C@H]1C)C[C@H](O)[C@H]2C(=O)O [AMPHOTERICIN B] | 0.11 (≈ 0.119 µM) | 0.23 (≈ 0.249 µM) | – | – | – | – | – | – | – | 6.5 (≈ 7.03 µM) | 59 | –
C[C@@H]1CC[C@H]2[C@@H](C)C(=O)O[C@@H]3O[C@@]4(C)CC[C@@H]1[C@]32OO4 [ARTEMISININ] | – | – | – | – | – | – | – | 0.0018 (≈ 0.00638 µM) | – | – | – | –
C=C1CC[C@]2(C)CC[C@]3(C)C4=CC=C5C(=CC(=O)C(O)=C5C)[C@]4(C)CC[C@@]3(C)[C@@H]2C1 [ISOIGUESTERIN] | 0.032 (≈ 0.0791 µM) | 0.055 (≈ 0.136 µM) | 0.85 (≈ 2.1 µM) | 0.85 (≈ 2.1 µM) | 4.5 (≈ 11.1 µM) | 0.2 (≈ 0.494 µM) | 3.4 | 0.17 (≈ 0.42 µM) | 3.9 | 1.6 (≈ 3.95 µM) | 50 | 0.035 (≈ 0.0865 µM)
